Source: PubChem
Rows were chosen to be rich in hits. Some 2.7% of all compounds tested hit in one or more screens of this group.
CaV13 FRET inh: Primary screen for inhibitors of IQ motif and Ca2+-dependent inactivation inhibitor domain binding in CACNA1D, Förster resonance energy transfer in living cells, … | HEK cells, CFP/YFP FRET ICDI-IQ, plate reader, 10 min; percent FRET-ratio fall versus neutral wells | inhibition, % at 12.3 µM | 0.098% of 340,000 active | AID 743397;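 active = mean replicate inhibition of at least 30% and at least 1% of replicates passing that level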;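 note: 0% = median of the neutral control wells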
S100A4 inh HTS: inhibitors of S100A4-myosin IIA peptide binding, primary screen, biochemical, fluorescence polarization, TAMRA-MyoIIA peptide; inhibition, % at 10.7 µM; AID 652163, 2013; 0.14% of 360,000 active; Protein S100-A4 (Homo sapiens), P26447;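 active = mean inhibition of at least 70% across replicates, with every replicate also reaching that level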
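System – human S100A4 monomer protein, biochemical binding assay · Buffer or medium – Calcium-containing HEPES buffer, pH 7.2 · Timing – 5 min between mix addition and reading · Also added – TAMRA-labelled myosin IIA heavy-chain peptide probe, 5 nM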
AF4-AF9 inh: inhibitors of AF4 peptide binding to AF9, primary screen, biochemical, AlphaScreen, biotin-AF4 peptide, FLAG-AF9, single point. Protein AF-9 (Homo sapiens), P42568. AID 651704, 2012. 0.47% of 350,000 active. inhibition, % at 10 µM;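 active = every replicate reaching a set inhibition limit, whatever the replicate mean, cut at about 25% in these data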;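 note: 0% = plate neutral control median and 100% = total signal loss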
Target sequence (P42568 whole entry, looked up): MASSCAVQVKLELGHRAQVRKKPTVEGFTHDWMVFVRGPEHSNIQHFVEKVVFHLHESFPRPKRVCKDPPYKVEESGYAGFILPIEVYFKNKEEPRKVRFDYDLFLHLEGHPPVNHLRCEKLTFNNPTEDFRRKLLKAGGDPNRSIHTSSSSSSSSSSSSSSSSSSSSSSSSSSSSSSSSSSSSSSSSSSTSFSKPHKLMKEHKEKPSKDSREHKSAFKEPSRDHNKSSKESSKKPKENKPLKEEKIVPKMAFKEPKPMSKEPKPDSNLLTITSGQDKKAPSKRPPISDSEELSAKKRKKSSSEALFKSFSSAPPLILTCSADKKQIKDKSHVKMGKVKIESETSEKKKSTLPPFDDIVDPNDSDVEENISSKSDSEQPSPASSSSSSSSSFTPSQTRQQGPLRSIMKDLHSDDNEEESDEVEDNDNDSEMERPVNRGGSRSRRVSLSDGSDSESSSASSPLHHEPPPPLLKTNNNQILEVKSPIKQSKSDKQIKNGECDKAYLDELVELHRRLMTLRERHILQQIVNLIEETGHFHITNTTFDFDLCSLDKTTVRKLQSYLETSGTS
DENV2 CPE: inhibitors of DENV2 cytopathic effect, primary screen, cell-based, plate reader, single concentration. CPE inhibition, % at 9.99 µM. DENV2-infected cells, cytopathic effect rescue. 1.7% of 350,000 active; in the data active = CPE inhibition above about 20%, passing the limit was not always enough; tested in BHK-21 cells;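 note: 0% = median of neutral control wells and 100% = median of positive control wells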
SIRT5 inh: SIRT5 desuccinylase inhibitors, primary screen, biochemical, fluorescence imaging, single point, set 5; NAD-dependent protein deacylase sirtuin-5, mitochondrial (Homo sapiens), Q9NXA8; Purified SirT5, succinyl-peptide AMC, trypsin-coupled fluorescence; inhibition, % at 15 µM; 1.1% of 330,000 active; AID 652115, 2013; in the data active = inhibition above about 15%
Starred values were filed as active, the others as inactive; ? = inconclusive; . = not tested or not shown; + = active, no number; ! = not active in a repeat.

SMILES	CaV13 FRET inh	S100A4 inh HTS	AF4-AF9 inh	DENV2 CPE	SIRT5 inh
Cc1ccc(/C=C2\SC(=S)N(CCCC(=O)Nc3cccc(C(=O)O)c3)C2=O)cc1	-6.3	0.7	-3.0	85.0*	-5.0
CCCC#Cc1ccc(CC[C@H]2O[C@H]3CC[C@@H](CO)O[C@H]3C[C@H]2NS(=O)(=O)c2ccccc2)cc1	.	2.5	-1.2	10.5	20.0*
C=CCOC(=O)c1oc(COC[C@@H](NC(=O)N(C)Cc2ccccc2)c2ccccc2)c(C(=O)OC)c1C(=O)OC	.	-16.5	0.3	13.7	-0.1
C[C@@H]1CCCCO[C@@H](CN(C)C(=O)Nc2ccc(C(F)(F)F)cc2)[C@@H](C)CN([C@H](C)CO)C(=O)c2cc(NC(=O)Nc3ccc4c(c3)OCO4)ccc2O1	.	-1.1	-2.6	1.2	1.3
O=C(C[C@H]1C=C[C@H](NC(=O)NC2CCCCC2)[C@H](CO)O1)NCc1ccc(F)cc1	.	-1.1	0.2	27.9*	-0.3
O=S(=O)(N[C@H]1CC[C@H](CCn2cc(-c3cccnc3)nn2)O[C@@H]1CO)c1ccccc1	.	-7.4	-1.4	28.8*	-1.7
CC(C)[C@H](NC(=O)[C@H](C)NC(=O)OC(C)(C)C)C(=O)N1CCC2CCN(Cc3ccccc3)CC21 (some centres not stated)	-2.9	11.5	.	-7.9	.
C[C@@H]1CN([C@@H](C)CO)C(=O)c2cc(NS(=O)(=O)c3ccccc3)ccc2O[C@@H](C)CCCCO[C@@H]1CN(C)Cc1ccc(C(F)(F)F)cc1	.	9.2	1.2	6.1	20.0*
CC(O)Cc1cn([C@@H](CCCCN)C(=O)N2CCNCC2)nn1 (some centres not stated)	-3.6	-0.7	0.9	24.8*	.
c1ccc(CNc2ncnc3nc[nH]c23)cc1	-5.3	-4.8	0.4	-2.3	3.4
CC(C)C#Cc1ccc2c(c1)O[C@@H](CN(C)C(=O)CN(C)C)[C@H](C)CN([C@@H](C)CO)S2(=O)=O	.	39.4	1.2	-9.9	-1.9
Cc1oc(-c2cccs2)nc1CN1CCN(CCC(C)C)C(CCO)C1 (configuration not stated)	-6.3	-3.6	-3.3	3.5	16.8*
COc1cc(OC)cc(-c2oc3cccnc3c2C#CCCO)c1	-4.0	-5.8	0.0	-8.2	.
C[C@@H]1CN([C@@H](C)CO)C(=O)c2cccc(NC(=O)NC3CCCCC3)c2O[C@H]1CN(C)CC1CCCCC1	.	-5.0	1.4	44.4*	11.0
C[C@@H]1CN([C@@H](C)CO)C(=O)c2cc(C#CCc3ccccc3)cnc2O[C@H]1CN(C)CC1CCCC1	.	25.0	20.2	-10.1	-4.0
COc1ccc(C(=O)O)nc1C	-4.1	-13.8	-5.5	2.3	16.9*
CCCNC(=O)Nc1ccc2c(c1)C(=O)N(C)C[C@H](OC)[C@H](C)CN(Cc1ccc(-c3ccccn3)cc1)[C@H](C)CO2	.	28.8	6.6	?	15.1*
COc1ccc(NC(=O)N(C)C[C@@H]2OCCCC[C@H](C)Oc3ccc(NC(=O)CCC(F)(F)F)cc3C(=O)N([C@H](C)CO)C[C@@H]2C)cc1	.	5.7	1.6	-11.5	2.9
O=C(c1ccccc1)N1C[C@H]2[C@@H](c3ccccc31)[C@@H](CO)N2Cc1cc(F)ccc1F	.	4.0	1.1	-9.6	1.0
Cn1nc(C(=O)N2CCC(C(N)=O)CC2)c2c1-c1ccccc1SC2	-5.9	7.1	-4.7	24.5*	-1.9
COCC(=O)N1CC2(CN(Cc3cccnc3)C2)c2c(n(C)c3cc(OC)ccc23)[C@@H]1CO	.	8.3	1.6	?	-1.6
Cc1ccc(-c2ccc3c(c2)O[C@H](CN(C)Cc2ccc(F)cc2)[C@@H](C)CN([C@H](C)CO)S3(=O)=O)cc1	.	8.3	3.8	-5.1	9.7
N#CCc1c(C#N)c(N)nc(Nc2ccccc2)c1C#N	-6.9	3.4	1.2	11.3	17.3*
C[C@@H]1CN([C@H](C)CO)C(=O)c2cc(C#CCc3ccccc3)cnc2O[C@@H]1CN(C)C(=O)C1CCOCC1	.	-0.6	-1.6	-2.0	5.7
C[C@@H]1CCCCO[C@@H](CN(C)Cc2ccccc2)[C@H](C)CN([C@@H](C)CO)C(=O)c2cc(NC(=O)NC3CCCCC3)ccc2O1	.	12.5	4.6	23.9*	3.2
O=C(CNC(=O)C1COc2ccccc2O1)N/N=C\c1ccc(Br)cc1 (configuration not stated)	-3.3	1.8	-4.4	-5.5	22.7*
